Reference: ChEMBL document CHEMBL4831507, “Development of FABP4/5 inhibitors with potential therapeutic effect on type 2 Diabetes Mellitus” (Eur J Med Chem, 2021)
Each block holds one compound with its values, some of them ahead of it. Calls of active or inactive are those of the source. The calls are words filed in the database; no cut-off is given here.

Key:
[1] = target: T1, Fatty acid-binding protein, adipocyte (Homo sapiens, UniProt P15090); experiment: Displacement of 1,8-ANS from FABP4 (unknown origin) at 25 uM incubated for 3 mins by fluorescence based analysis relative to control
In short: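 Single-concentration percent inhibition in the 1,8-ANS displacement assay with FABP4. Compound incubated with protein and probe in phosphate buffer for 3 min at room temperature; fluorescence read at ex 370/em 470 nm.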
Target sequence in this assay (P15090 2-132 limits assumed): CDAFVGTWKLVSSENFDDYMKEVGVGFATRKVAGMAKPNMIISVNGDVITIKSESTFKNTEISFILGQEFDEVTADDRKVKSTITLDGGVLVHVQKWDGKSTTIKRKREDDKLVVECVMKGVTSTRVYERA

3T3-L1 [2] = experiment: Cytotoxicity against mouse 3T3-L1 cells assessed as reduction in cell viability at 100 uM incubated for 24 hrs by CCK8 assay; type: cell-based; settings: 3t3-l1, 24 h
[3] = target: T1, Fatty acid-binding protein, adipocyte; experiment: Displacement of 1,8-ANS from FABP4 (unknown origin) incubated for 3 mins by fluorescence based analysis
In short: (§1)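 1,8-ANS displacement using purified recombinant FABP3, FABP4 or FABP5. Compound incubated with protein and 1,8-ANS in phosphate buffer for 3 min at room temperature. Fluorescence read at ex 370/em 470 nm. IC50 by nonlinear regression, mean ± SD of three independent experiments.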
Target sequence in this assay (P15090 whole entry): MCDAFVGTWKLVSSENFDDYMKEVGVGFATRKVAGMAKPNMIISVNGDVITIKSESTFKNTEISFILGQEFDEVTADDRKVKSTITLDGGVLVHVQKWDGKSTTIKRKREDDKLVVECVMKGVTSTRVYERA

[4] = Metabolic stability in mouse liver microsomes assessed as half life at 0.1 uM preincubated for 10 mins followed by NADPH addition and measured for 60 mins by LC-MS/MS analysis; type: ADME, Microsome; settings: time 70 min
In short: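 Mouse liver microsomes 0.33 mg/mL in 0.1 M Tris pH 7.4 with 5 mM MgCl₂, 0.01% DMSO and 0.005% BSA. Compound final […]. Preincubated 10 min at 37 °C; reaction started with 1 mM NADPH. Samples at 0, 7, 17, 30 and 60 min quenched with cold methanol, then analysed by LC-MS/MS.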

3T3-L1 [5] = experiment: Anti-lipolytic activity in mouse 3T3-L1 cells assessed as inhibition of forskolin-stimulated glycerol release at 80 uM preincubated for 24 hrs followed by forskolin stimulation for 1 hr; type: functional, cell-based; settings: time 25.0 hrs
[6] = target: Fatty acid-binding protein 5 (Homo sapiens, UniProt Q01469); experiment: Displacement of 1,8-ANS from FABP5 (unknown origin) incubated for 3 mins by fluorescence based analysis
Fatty acid-binding protein 5, sequence (Q01469 whole entry): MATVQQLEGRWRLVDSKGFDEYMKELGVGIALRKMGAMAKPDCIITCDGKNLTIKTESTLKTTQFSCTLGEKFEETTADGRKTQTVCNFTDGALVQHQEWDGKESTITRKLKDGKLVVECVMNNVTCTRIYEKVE

THP-1 [7] = experiment: Antiinflammatory activity against LPS-induced human THP-1 cells assessed as inhibition of MCP-1 gene expression at 25 uM incubated for 18 hrs followed by LPS-stimulation and measured after 6 hrs by qRT-PCR analysis; type: functional, cell-based; settings: time 24.0 hrs
In short: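 THP-1 cells (1 per 48-well, 3*10⁵) differentiated with 100 nM PMA for 24 h, then washed with PBS. Compound at […] or 0.1% DMSO for 18 h, then 100 ng/ml LPS for 6 h. RNA extracted with TRIzol. MCP-1 mRNA by RT-qPCR, 2^-ΔΔCT method.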

[8] = AUC in ICR mouse at 3 mg/kg, po measured for 24 hrs by LC-MS/MS analysis; type: ADME, organism-based; design: dose 3 mg/kg, time 24 hrs; settings: in vivo
In short: (§2)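 Male ICR mice, 20-25 g, three per group. Oral dose 3 mg/kg in PBS with 5% DMSO and 0.5% HPMC; iv dose 1 mg/kg in DMSO/EtOH/PEG300/NaCl (5/5/40/50). Blood sampled at 0.25, 0.5, 1, 2, 4, 8 and 24 h. Plasma drug measured by LC-MS/MS. Mean ± SEM, n = 3.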

[9] = AUC in ICR mouse at 1 mg/kg, iv measured for 24 hrs by LC-MS/MS analysis; type: ADME, organism-based; design: dose 1 mg/kg, time 24 hrs; settings: in vivo; in short: as §2
3T3-L1 [10] = experiment: Inhibition of FABP4 secretion in mouse 3T3-L1 cells assessed as reduction in FABP4 level in conditioned medium at 50 uM incubated for 24 hrs by immunoblotting analysis; type: functional, cell-based
In short: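 Mature 3T3-L1 adipocytes starved for 6 h in DMEM with 0.5% BSA, then treated with compound at […] for 24 h. Conditioned medium ultrafiltered; lysate and medium protein measured by BCA. FABP4 immunoblotted with GAPDH, ECL detection, densitometry. Three independent experiments.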

[11] = Half life in ICR mouse at 3 mg/kg, po measured for 24 hrs by LC-MS/MS analysis; type: ADME, organism-based; settings: in vivo; in short: as §2
[12] = target: T1, Fatty acid-binding protein, adipocyte; experiment: Binding affinity to FABP4 (unknown origin) by microscale thermophoresis analysis
Target sequence in this assay (P15090 whole entry): as the sequence (P15090 whole entry) above

[13] = Toxicity in C57BL/KsJ-db/db mouse assessed as effect on body weight at 50 mg/kg, po administered for 8 weeks; type: organism-based; settings: in vivo, 1344 h
In short: (§3)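 Male db/db mice, 6 weeks old, 10 per group, dosed 50 mg/kg by gavage daily for 8 weeks; vehicle 0.5% CMC-Na. Lean littermates received vehicle. Body weight recorded twice weekly; 6-h fasting tail glucose by glucometer weekly. OGTT on day 45: overnight fast, glucose 0.5 g/kg by gavage. ITT on day 51: 6-h fast, insulin 0.85 IU/kg ip. Glucose AUC calculated. Final serum taken after 6-h fast; HDL-C, LDL-C, TG, TCH and FABP4 measured by kits. Liver Akt and p-Akt(Ser473) by western blot.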

Mus musculus [14] = experiment: Reduction in FABP4 level in serum of C57BL/KsJ-db/db mouse at 50 mg/kg, po administered for 8 weeks; type: functional, organism-based; in short: as §3
Mus musculus [15] = experiment: Improvement in lipid homeostasis in C57BL/KsJ-db/db mouse assessed as reduction in low density cholesterol level in serum at 50 mg/kg, po administered for 8 weeks; type: functional, organism-based; in short: as §3
[16] = Half life in ICR mouse at 1 mg/kg, iv measured for 24 hrs by LC-MS/MS analysis; type: ADME, organism-based; settings: in vivo; in short: as §2
[17] = target: Fatty acid-binding protein, heart (Homo sapiens, UniProt P05413); experiment: Displacement of 1,8-ANS from FABP3 (unknown origin) incubated for 3 mins by fluorescence based analysis; in short: as §1
Fatty acid-binding protein, heart, sequence (P05413 whole entry): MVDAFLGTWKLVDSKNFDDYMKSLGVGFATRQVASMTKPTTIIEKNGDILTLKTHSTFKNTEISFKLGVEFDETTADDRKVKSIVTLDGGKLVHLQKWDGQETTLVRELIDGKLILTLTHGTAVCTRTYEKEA

[18] = Oral bioavailability in ICR mouse at 3 mg/kg measured for 24 hrs by LC-MS/MS analysis; type: ADME, organism-based; settings: in vivo; in short: as §2
Mus musculus [19] = experiment: Improvement in lipid homeostasis in C57BL/KsJ-db/db mouse assessed as effect on total cholesterol level in serum at 50 mg/kg, po administered for 8 weeks; type: functional, organism-based; in short: as §3
Mus musculus [20] = experiment: Improvement in lipid homeostasis in C57BL/KsJ-db/db mouse assessed as increase in high density cholesterol level in serum at 50 mg/kg, po administered for 8 weeks; type: functional, organism-based; in short: as §3
[21] = Cmax in ICR mouse at 3 mg/kg, po and 1 mg/kg, iv measured for 24 hrs by LC-MS/MS analysis; type: ADME, organism-based; design: time 24 hrs, dose 3 mg/kg; settings: in vivo; in short: as §2
Mus musculus [22] = experiment: Antidiabetic activity in C57BL/KsJ-db/db mouse assessed as improvement in glucose metabolism at 50 mg/kg, po administered for 45 days by oral glucose tolerance test; type: functional, organism-based; settings: time 45.0 day; in short: as §3
Mus musculus [23] = experiment: Improvement in lipid homeostasis in C57BL/KsJ-db/db mouse assessed as effect on triglyceride level in serum at 50 mg/kg, po administered for 8 weeks; type: functional, organism-based; in short: as §3
Mus musculus [24] = experiment: Antidiabetic activity in C57BL/KsJ-db/db mouse assessed as improvement in insulin resistance at 50 mg/kg, po administered for 51 days by insulin tolerance test; type: functional, organism-based; settings: time 51.0 day; in short: as §3
Mus musculus [25] = experiment: Antidiabetic activity in C57BL/KsJ-db/db mouse assessed as reduction in fasting blood glucose level at 50 mg/kg, po administered for 7 weeks; type: functional; settings: 1176 h; in short: as §3
Mus musculus [26] = experiment: In vivo activation of […] signaling in C57BL/KsJ-db/db mouse assessed as increase in Akt phosphorylation at Ser473 in liver at 50 mg/kg, po administered for 8 weeks by western blot analysis; type: functional, organism-based; in short: as §3
[27] = Clearance in ICR mouse at 3 mg/kg, po and 1 mg/kg, iv measured for 24 hrs by LC-MS/MS analysis; type: ADME, organism-based; settings: in vivo; in short: as §2
THP-1 [28] = experiment: Cytotoxicity against human THP-1 cells assessed as reduction in cell viability at 50 uM incubated for 24 hrs by CCK8 assay; type: cell-based; settings: thp-1, 24 h
Homo sapiens [29] = organism: Homo sapiens; experiment: Selectivity ratio of IC50 for FABP3 (unknown origin) to IC50 for FABP4 (unknown origin); in short: as §1
Homo sapiens [30] = organism: Homo sapiens; experiment: Selectivity ratio of IC50 for FABP3 (unknown origin) to IC50 for FABP5 (unknown origin); in short: as §1

inhibition [1]: 85%
IC50 [3]: 5 µM
half-life at 0.1 µM [4]: 1.47 h
SMILES: Cc1cc(F)ccc1-c1ccc(S(=O)(=O)Nc2ccc(F)c(C(=O)O)c2)c2ccccc12
Activity (3T3-L1 [2]): Non-Toxic
Activity (3T3-L1 [5]): Active

inhibition [1]: 52%
SMILES: O=C(O)c1cc(NS(=O)(=O)c2ccc(-c3ccncc3)c3ccccc23)ccc1F

inhibition [1]: 84%
IC50 [3]: 6.45 µM
SMILES: COc1c(-c2cccc(Cl)c2F)cc(S(=O)(=O)Nc2ccc(F)c(CC(=O)O)c2)c2ccccc12

inhibition [1]: 56%
IC50 [6]: 7.72 µM
SMILES: COc1c(-c2ccccc2C(F)(F)F)cc(S(=O)(=O)Nc2ccc(F)c(CC(=O)O)c2)c2ccccc12

inhibition [1]: 86%
AUC at 24 h [8]: 1090 ng·h/mL
AUC at 24 h [9]: 1980 ng·h/mL
half-life [11]: 1.36 h
Kd [12]: 11.1 µM
half-life [16]: 2.88 h
IC50 [17]: 104 µM
bioavailability [18]: 18.4%
Cmax [21]: 782 ng/mL
IC50 [3]: 4.68 µM
half-life at 0.1 µM [4]: 1.52 h
clearance [27]: 8.73 mL/min/kg
SMILES: O=C(O)c1cc(NS(=O)(=O)c2ccc(-c3ccc(F)cc3Cl)c3ccccc23)ccc1F
Activity (THP-1 [7]): Active
Activity (3T3-L1 [2]): Non-Toxic
inhibition (3T3-L1 [10]): Active
Activity [13]: Non-Toxic
inhibition (Mus musculus [14]): Active
Activity (Mus musculus [15]): Active
Activity (Mus musculus [19]): inactive
Activity (Mus musculus [20]): Active
Activity (Mus musculus [22]): Active
Activity (Mus musculus [23]): inactive
Activity (Mus musculus [24]): Active
inhibition in vivo at 50 mg/kg (Mus musculus [25]): 32.4%
Activity (Mus musculus [26]): Active
Activity (THP-1 [28]): Non-Toxic
Activity (3T3-L1 [5]): Active

inhibition [1]: 40%
SMILES: O=C(O)c1cc(NS(=O)(=O)c2ccc(-c3ccc(C(F)(F)F)cc3)c3ccccc23)ccc1F

inhibition [1]: 52%
SMILES: COc1c(-c2cc(Cl)ccc2Cl)cc(S(=O)(=O)Nc2ccc(F)c(CC(=O)O)c2)c2ccccc12

inhibition [1]: 88%
IC50 [3]: 5 µM
SMILES: COc1c(-c2ccc(F)c(Cl)c2)cc(S(=O)(=O)Nc2ccc(F)c(CC(=O)O)c2)c2ccccc12

inhibition [1]: 97%
IC50 [17]: 1.95 µM
Ratio IC50 (Homo sapiens [29]): 0.31
Ratio IC50 (Homo sapiens [30]): 0.08
IC50 [3]: 6.34 µM
SMILES: Cc1c(Cl)cccc1OCc1[nH]c2nc(-c3ccccc3)nn2c(=O)c1C

inhibition [1]: 82%
IC50 [3]: 4.84 µM
SMILES: O=C(O)c1cc(NS(=O)(=O)c2ccc(-c3ccccc3)c3ccccc23)ccc1F

inhibition [1]: 80%
IC50 [3]: 7.68 µM
SMILES: O=C(O)c1cc(NS(=O)(=O)c2ccc(-c3ccc(F)cc3)c3ccccc23)ccc1F

inhibition [1]: 78%
IC50 [6]: 6.33 µM
IC50 [17]: 103 µM
Ratio IC50 (Homo sapiens [29]): 13.1
Ratio IC50 (Homo sapiens [30]): 16.3
IC50 [3]: 7.84 µM
SMILES: O=C(O)c1cc(NS(=O)(=O)c2ccc(-c3ccc(F)c(Cl)c3)c3ccccc23)ccc1F
Activity (3T3-L1 [2]): Non-Toxic

inhibition [1]: 77%
IC50 [6]: 7.57 µM
IC50 [3]: 8.02 µM
half-life at 0.1 µM [4]: 0.718 h
SMILES: COc1c(-c2ccccc2Cl)cc(S(=O)(=O)Nc2ccc(F)c(CC(=O)O)c2)c2ccccc12
Activity (3T3-L1 [2]): Non-Toxic
Activity (3T3-L1 [5]): Active

inhibition [1]: 85%
IC50 [3]: 4.7 µM
SMILES: O=C(O)c1cc(NS(=O)(=O)c2ccc(-c3ccc(F)cc3F)c3ccccc23)ccc1F
Activity (3T3-L1 [2]): Non-Toxic
